Measurements gathered from unrelated publications.
Compare with care: the assays were run in different laboratories.
Target: Protein kinase C eta type (PRKCH, Homo sapiens, UniProt P24723)

| Compound | observed | mode | technique | tested at | quantity | value |
| --- | --- | --- | --- | --- | --- | --- |
| Cc1cc(NC(=O)c2cccc3cc(-c4cccc5[nH]nc(N)c45)ccc23)ccc1F | enzyme activity | inhibitor |  | 0.1 µM | activity vs control | 109% |
| CNCc1ccccc1-c1csc([C@H](C)Nc2nc(C)nc3cc(OC)c(OC)cc23)c1 | cell-free assay |  | competition with immobilised ligand | 1 µM | remaining binding | 100% |
| CCN(CC)CCNC(=O)c1c(C)[nH]c(/C=C2\C(=O)Nc3ccc(F)cc32)c1C | enzyme activity | inhibitor |  | 10 µM | inhibition | 4% |
| CN1CC(Oc2cnc(C#N)cc2-c2ccn3nc(NC(=O)C4CC4)cc3c2)C1 | enzyme activity | inhibitor |  | 1 µM | inhibition | -11% |
| Cn1cncc1C1=CN(c2ncnc3[nH]cnc23)CCS1 | enzyme activity | inhibitor | radiometric | 2 µM | inhibition | 83.6% |
| COc1cc2ncnc(Nc3ccc(Oc4ccccc4)cc3C)c2cc1OC | enzyme activity | inhibitor |  | 1 µM | inhibition | 7% |
| COc1cc(-c2cc(-c3ccc(N4CCNCC4)cc3)cnc2C)cc(OC)c1OC | enzyme activity | inhibitor |  | 0.1 µM | inhibition | 2% |
| CS(=O)(=O)NCC[C@H](NC(=O)c1cncc2c1cnn2-c1ccc(F)cc1)c1ccnc(S(C)(=O)=O)c1 | cell-free assay |  | competition with immobilised ligand | 1 µM | remaining binding | 80% |
| CCN(CC)c1ccc(C2=NNC(=O)CC2C)cc1[N+](=O)[O-] (stereo not shown) | enzyme activity | inhibitor |  | 10 µM | remaining activity | 105% |
| O=C(Nc1cnn(-c2csc(C(=O)NC3COC3)c2)c1)Nc1c(F)cccc1Cl | enzyme activity | inhibitor |  | 5 µM | remaining activity | 99% |
| CCS(=O)(=O)c1cc2cc(C[C@](O)(CC(C)(C)c3ccc(F)cc3C(N)=O)C(F)(F)F)[nH]c2cn1 | cell-free assay |  | competition with immobilised ligand | 1 µM | remaining binding | 94% |
| CCCOc1ccc(OC)c(F)c1C(=O)c1ccc(C(=O)N[C@@H]2CNC[C@H]2NC(=O)c2ccc3[nH]ncc3c2)cc1 | enzyme activity | inhibitor |  | 10 µM | remaining activity | 16% |
| CNC(=O)c1ccc(Nc2ncc(C(F)(F)F)c(NCc3nccnc3N(C)S(C)(=O)=O)n2)cc1 | cell-free assay |  | competition with immobilised ligand | 0.1 µM | remaining binding | 86% |
| Cc1cnc(NC2CCOCC2)nc1-n1cnc(C(=O)NC(CN)c2cc(F)cc(Cl)c2)c1 (stereo not shown) | enzyme activity | inhibitor | radiometric | 1 µM | remaining activity | 100% |
| Cc1sc(C(=O)NC2COC2)cc1-n1cc(NC(=O)Nc2c(F)cccc2Cl)cn1 | enzyme activity | inhibitor |  | 10 µM | remaining activity | 91.6% |
| C[C@@H]1CCN(c2nccc(-c3cnn4ncccc34)n2)C1 | binding |  |  | 1 µM | remaining binding | 83% |
| Cc1ccc(C(=O)NCc2ccsc2)cc1C#Cc1cn(C(C)C)c2ncnc(N)c12 | enzyme activity | inhibitor |  | 1 µM | activity vs control | 118% |
| Cn1cnc(Br)c1C1=CN(c2ncnc3[nH]cnc23)CCS1 | enzyme activity | inhibitor | radiometric | 2 µM | inhibition | 91.8% |
| CC(C)CC(=O)N1CCc2nc(-c3ccc(Br)cc3)nc(N(C)Cc3ccccc3)c2C1 | cell-free assay |  | competition with immobilised ligand | 0.1 µM | remaining binding | 94% |
